Laboratory results taken from paper PMC4816258 (Clinical and Translational Gastroenterology, 2015).
Entries after “also recorded” stand apart in the source; their conditions may differ. Blank lines part the entries; values can stand above or below the molecule they belong to. Where no end group is shown, it is not given here.

How the values were obtained:
SW620 cells = experiment: confocal fluorescence microscopy of peptide binding, SW620; type: cell-based, human; conditions: 5 μM peptide, 3 min at RT; SW620 low EGFR expression
Procedure, shortened: (§1)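 HT29 cells kept in McCoy's medium; SW480 and SW620 cells in DMEM. All with 10% FBS and 1% penicillin–streptomycin at 37 °C, 5% CO2. ~10^3 cells grown on coverslips to ~80% confluence, washed in PBS and incubated with 5 μM Cy5.5-labeled test or control peptide for 3 min at RT. Cells washed, fixed in 4% PFA for 5 min and mounted with DAPI; confocal imaging with 63× oil objective. Intensities quantified from five cells in two independent images.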

[1] = test system: spontaneous colonic adenomas in CPC;Apc mice; experiment: in vivo near-infrared fluorescence endoscopy of colon in CPC; design: species or system mouse; conditions: for T/B ratio (log2), flat lesions / T/B ratio (log2), polyps: mean±s.d., n=15; for target-to-background ratio, flat lesions / target-to-background ratio, polyps: 1.5 ml, 5 min incubation; for target-to-background ratio, flat lesions: flat lesions n=15, 5 mice; for target-to-background ratio, polyps: polyps n=15, 5 mice
Procedure, shortened: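 CPC;Apc mice (Cdx2-Cre, floxed Apc allele), n=5, aged 7–10 months, under 2–4% isoflurane in oxygen by nose cone. Colon rinsed with water under white light. Cy5.5-labeled peptides (100 μM) delivered topically through the endoscope channel and left 5 min, then unbound peptide rinsed off. Imaging with small-animal NIR fluorescence endoscope; lesions excised for H&E. T/B ratios log-transformed; fold-change taken as anti-log of difference.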

HT29 cells [2] = experiment: confocal fluorescence microscopy of peptide binding, HT29; type: cell-based, human; conditions: 5 μM peptide, 3 min at RT; HT29 high EGFR expression
Procedure, shortened: as §1

[3] = test system: EGFR in HT29 cells (siCL vs siEGFR); experiment: siRNA knockdown of EGFR, confocal microscopy of peptide binding; type: cell-based, human; conditions: for intensity siCL vs siEGFR (in words): HT29, confocal; for binding/intensity in HT29 knockdown cells (siEGFR) / binding to control HT29 cells (siCL): confocal; for binding/intensity in HT29 knockdown cells (siEGFR): EGFR-targeting siRNA; for binding to control HT29 cells (siCL): nontargeting siRNA
Procedure, shortened: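 HT29 cells, with penicillin–streptomycin omitted, transfected using DharmaFECT with EGFR-targeting or nontargeting pool siRNA. Cells incubated with Cy5.5-labeled test and control peptides, then fixed in 4% PFA or methanol. Stained with mouse anti-EGFR (1:1000) overnight at 4 °C, then AF488 goat anti-mouse (1:500) 1 h at RT. Mounted with DAPI; confocal imaging with 63× oil objective.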

[4] = fluorescence spectra of Cy5.5-labeled peptides; type: physicochemical; conditions: 10 μM in PBS, λex=671 nm
SW480 cells = experiment: confocal fluorescence microscopy of peptide binding, SW480; type: cell-based, human; conditions: 5 μM peptide, 3 min at RT; SW480 medium EGFR expression
Procedure, shortened: as §1

human colonic dysplasia = experiment: binding of peptide and antibody to human colonic specimens, confocal microscopy
Procedure, shortened: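 Human colonic biopsies from routine colonoscopy, frozen in OCT, cut at 10 μm. Sections incubated with 5 μM Cy5.5-labeled peptide in PBS for 10 min at RT, then rabbit anti-EGFR (1:1000) overnight at 4 °C and AF488 goat anti-rabbit (1:500) 1 h at RT. Sections fixed in 4% PFA and mounted with DAPI; confocal imaging at 20×. Mean intensity taken from three 30×30 μm² boxes within surface epithelium per specimen. Histology reviewed by GI pathologist.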

[5] = test system: EGFR phosphorylation, Akt and Erk1/2 phosphorylation in HT29 cells; experiment: effect of peptide on cell signaling, western blot; type: cell-based, human; conditions: 5 and 100 μM, 10, 20 and 120 min
Procedure, shortened: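 HT29 cells held in serum-free medium for 16 h, then exposed to Cy5.5-labeled peptide at 5 or 100 μM for 10, 20 or 120 min. EGF at 100 ng/ml for the same times served as reference. Cells lysed in RIPA with protease inhibitors, followed by SDS gel electrophoresis, PVDF transfer and chemiluminescent immunoblotting. Probes: EGFR, phospho-EGFR, AKT, phospho-AKT (S473), ERK1/2, phospho-ERK1/2 and tubulin.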

HT29 cells [6] = experiment: apparent association time constant, flow cytometry; type: binding, human; conditions: from k, 5 μM QRH*-Cy5.5, 4 °C
Procedure, shortened: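 HT29 cells detached with PBS-based dissociation buffer; ~10^5 cells incubated with 5 μM Cy5.5-labeled test peptide at 4 °C for intervals from 0 to 20 min. Cells washed in cold PBS, fixed in 4% PFA and analysed by flow cytometry. Median fluorescence taken as a ratio to cells without peptide at each time point. Rate constant k fitted to y(t)=Imax[1−exp(−kt)]. Six independent experiments.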

[7] = test system: dysplastic crypts in polyps; experiment: binding to dysplastic crypts in mouse polyp specimens, immunofluorescence; conditions: optimal cutting temperature-embedded mouse specimens
Procedure, shortened: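 Mouse polypoid dysplasia frozen in OCT and cut at 10 μm. Sections stained with goat anti-mouse anti-EGFR (1:1000) plus AF488-labeled secondary antibody, washed in PBS, fixed in 4% PFA for 10 min and mounted with DAPI. Confocal microscopy used; adjacent sections stained with H&E.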

[8] = test system: human dysplastic colorectal polyps; conditions: FITC-labeled, confocal endomicroscopy; cited from earlier work
[9] = biological target: Epidermal growth factor receptor (EGFR) (human (endogenous in HT29, SW480, SW620), UniProt P00533 25-1210); experiment: immunostaining of cells or tissue
[10] = NIR endoscopy, topical 100 μM, 5 min
[11] = anti-log of difference in log-transformed data

mean fluorescence intensity, dysplasia compared with normal (human colonic dysplasia; 5 μM, 10 min at RT, dysplasia n=29, normal n=15): 19.4 fold
Molecule: QRHKPRE
EGFR phosphorylation / downstream signaling [5]: No downstream signaling was observed; also recorded: lack of cytoplasmic signaling
target-to-background ratio, flat lesions ([1]; topical 100 μM): 2.7±0.7
target-to-background ratio, polyps ([1]; topical 100 μM): 4.0±1.7

fold change of fluorescence intensity, siCL- vs. siEGFR-transfected cells [9]: 3.2 fold
Molecule: QRHKPREGGGSK(Cy5.5)-NH2 [QRH*-Cy5.5]

Second part, the molecule before the results:

Molecule: PEHKRRQ [PEH*-Cy5.5]
binding to cell surface (SW620) (SW620 cells): Minimal binding
fluorescence signal from flat lesions [1, 10]: Minimal signal
fluorescence signal from polyp [1, 10]: Minimal signal
T/B ratio (log2), flat lesions ([1]; topical 100 μM): 0.36±0.47 log2
T/B ratio (log2), polyps ([1]; topical 100 μM): 0.62±0.77 log2
binding to cell surface (HT29) (HT29 cells [2]): Minimal binding
intensity siCL vs siEGFR (in words) [3]: nonsignificant decrease
binding/intensity in HT29 knockdown cells (siEGFR) [3]: minimal binding
binding to control HT29 cells (siCL) [3]: minimal binding
peak emission [4]: 710 nm
binding to cell surface (SW480) (SW480 cells): Minimal binding

Molecule: QRHKPRE [QRH*-Cy5.5]
area under ROC curve (AUC) (human colonic dysplasia; dysplasia vs normal, n=29 and 15): 0.94
time scale for binding (HT29 cells [6]): 2.46 min
EGFR phosphorylation / downstream signaling [5]: no evidence of either EGFR phosphorylation or downstream phosphorylation of Akt and Erk1/2
binding to dysplastic crypts in polyps [7]: increased fluorescence intensity
fluorescence signal from flat lesions [1, 10]: Several flat lesions are seen on fluorescence; also recorded: presence of flat lesions
fluorescence signal from polyp [1, 10]: increased intensity from the polyp in a heterogeneous pattern
signal from normal colonic mucosa [1, 10]: minimal background
mean fold difference of T/B ratio QRH*-Cy5.5 vs PEH*-Cy5.5, flat lesions [1, 11]: 2.05
mean fold difference of T/B ratio QRH*-Cy5.5 vs PEH*-Cy5.5, polyps [1, 11]: 2.43
T/B ratio (log2), flat lesions ([1]; topical 100 μM): 1.39±0.34 log2
T/B ratio (log2), polyps ([1]; topical 100 μM): 1.90±0.60 log2
target-to-background ratio, flat lesions ([1]; topical 100 μM): 2.7±0.7
target-to-background ratio, polyps ([1]; topical 100 μM): 4.0±1.7
difference in results between QRH*-Cy5.5 and PEH*-Cy5.5 (target-to-background) ([1]; topical 100 μM, 5 min): significant
intensity siCL vs siEGFR (in words) [3]: significantly higher intensities for siCL-transfected HT29 cells
binding/intensity in HT29 knockdown cells (siEGFR) [3]: Reduced fluorescence intensity
binding to control HT29 cells (siCL) [3]: bind strongly to the surface; also recorded: strong binding
peak emission [4]: 710 nm

Molecule: VRPMPLQ
detection of dysplastic colorectal polyps [8]: used to detect human dysplastic colorectal polyps in vivo with confocal endomicroscopy
